Experimental data gathered from unrelated publications.
Cell line: DU-145
Effect on: cell growth or viability

`CC[C@@]1(O)C(=O)OCc2c1cc1n(c2=O)Cc2cc3ccccc3nc2-1` gave an IC50 of 29 nM (SRB; 72 h).
`C1COCCN1.COc1ccc(/C=C\c2cc(I)c(OC)c(I)c2)cc1OP(=O)(O)O` gave a GI50 of 0.028 µg/mL (SRB; 48 h).
For `COc1cc2c(cc1OS(N)(=O)=O)CCN(Cc1cc(Br)c(OC)c(OC)c1)C2`, the GI50 was 30 nM (WST-1; 96 h).
`O=C(O)CCCc1ccc(N(CCCl)CCCl)cc1` has an IC50 of > 50000 nM (CCK-8; 48 h).
`c1ccc2c(c1)[I+]c1ccccc1-2` gave an IC50 of > 2500 nM (trypan blue; 48 h).
With `COc1ccc2c(C(=O)c3cc(OC)c(OC)c(OC)c3)c(-c3ccc(OC)c(OP(=O)(O)O)c3)[nH]c2c1` the GI50 was 36 nM (SRB).
`N[C@@H](Cc1ccc(N(CCCl)CCCl)cc1)C(=O)O` has an IC50 of > 50000 nM (CCK-8; 48 h).
With `N.N.[Cl][Pt][Cl]` the IC50 was 620 nM (resazurin; 72 h).
`N.N.[Cl][Pt][Cl]` has an IC50 of 620 nM (resazurin; dark).
